Reference: ChEMBL document CHEMBL4020721 (Eur J Med Chem, 2017)

What was measured:
NCI-H1993 [1] = experiment: Antitumor activity against human NCI-H1993 cells xenografted in BALB/c athymic nude mouse assessed as tumor growth inhibition at 1 mg/kg, po administered once daily for 3 weeks; type: functional; settings: 504 h, read-out: TGI
Outline: (§1)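 BALB/c nude mice, 5-6 weeks old, kept under SPF conditions, received 7×10^6 NCI-H1993 cells s.c. in the right flank. At 150-250 mm³ they were sorted and randomized, n=7 per group, with vehicle controls. Dosing was oral, once daily for 3 weeks. […] Mean±SEM, Student's t-test.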

[2] = Volume of distribution at steady state in Sprague-Dawley rat plasma at 1 mg/kg, iv by UPLC-MS/MS analysis; type: ADME, organism-based; settings: read-out: Vdss
Outline: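 Male Sprague-Dawley rats (180-220 g), fasted overnight with water available, dosed iv (n=2). Blood on heparin collected from 0 to 1440 min. Plasma obtained by centrifugation and stored at -20°C. Proteins precipitated with acetonitrile containing internal standard, then UPLC-MS/MS. Vss taken from the iv data.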

Mus musculus [3] = experiment: Toxicity in BALB/c athymic nude mouse xenografted with human NCI-H1993 cells assessed as apparent toxicity parameters at 0.1 to 10 mg/kg, po administered once daily for 3 weeks; type: organism-based; settings: in vivo, 504 h
[4] = Intrinsic clearance in rat liver microsomes assessed per mg protein at 1 uM preincubated for 5 mins followed by NADPH addition measured after 5 to 30 mins by LC-MS/MS analysis; type: ADME, microsome; settings: read-out: CLH
Outline: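 Microsomes (0.5 mg/ml) with 1 µM compound were preincubated 5 min at 37°C in 100 mM phosphate buffer pH 7.4, then started with 1 mM NADPH. Samples were taken at 0, 5, 10 and 30 min, quenched with acetonitrile/tinidazole and run by LC-MS/MS. CLint = k / microsomal protein concentration. Midazolam was the positive control.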

Mus musculus [5] = experiment: Toxicity in BALB/c athymic nude mouse xenografted with human SNU5 cells assessed as body weight loss at 0.3 to 3 mg/kg, po administered once daily for 2 weeks; type: organism-based; settings: in vivo, 336 h
Outline: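 Female/male BALB/c nude mice (5-6 weeks, SPF). NCI-H1993 cells (7×10^6 in 140 µL) or SNU-5 cells (6×10^6 in 200 µL) injected s.c. into the right flank. Dosing started at mean tumour volume 150-250 mm³ (NCI-H1993) or 100-200 mm³ (SNU-5). Randomized, n = 7 (NCI-H1993) or 6 (SNU-5) per group. Oral dosing once daily; vehicle controls. Body weight and signs of toxicity monitored during treatment.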

NCI-H1993 [6] = experiment: Antitumor activity against human NCI-H1993 cells xenografted in BALB/c athymic nude mouse assessed as tumor growth inhibition at 10 mg/kg, po administered once daily for 3 weeks; type: functional; settings: 504 h, read-out: TGI; outline: as §1
CYP3A4 = CYP3A4 (Homo sapiens, UniProt P08684); experiment: Reversible inhibition of CYP3A4 in human liver microsomes at 10 uM after 20 mins in presence of NADPH by LC-MS/MS analysis; type: ADME; settings: liver microsomes
Sequence of CYP3A4 (P08684 whole entry): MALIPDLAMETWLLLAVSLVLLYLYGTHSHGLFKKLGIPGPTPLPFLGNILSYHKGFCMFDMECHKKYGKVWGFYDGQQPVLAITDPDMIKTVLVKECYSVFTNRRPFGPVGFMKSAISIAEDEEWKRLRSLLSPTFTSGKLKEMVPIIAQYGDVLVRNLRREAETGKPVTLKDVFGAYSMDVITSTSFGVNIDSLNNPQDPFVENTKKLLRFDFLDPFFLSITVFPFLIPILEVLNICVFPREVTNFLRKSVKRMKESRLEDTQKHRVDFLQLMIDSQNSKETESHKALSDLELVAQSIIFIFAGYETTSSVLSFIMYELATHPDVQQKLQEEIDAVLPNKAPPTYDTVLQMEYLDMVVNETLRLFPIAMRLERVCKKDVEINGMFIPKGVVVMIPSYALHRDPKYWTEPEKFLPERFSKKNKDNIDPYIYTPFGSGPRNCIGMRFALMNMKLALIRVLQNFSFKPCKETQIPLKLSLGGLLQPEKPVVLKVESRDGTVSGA

[7] = Cmax in Sprague-Dawley rat plasma at 6 mg/kg, po by UPLC-MS/MS analysis; type: ADME, organism-based; design: dose 6 mg/kg, route oral
Outline: (§2)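 Male Sprague-Dawley rats (180-220 g) were fasted overnight with free access to water. Dosing was intravenous (n=2) or oral at 6 mg/kg (n=3). Heparinized blood was drawn from 0 to 1440 min. Plasma was frozen at -20°C, then precipitated with acetonitrile containing internal standard, centrifuged and analysed by UPLC-MS/MS.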

[8] = biological target: Hepatocyte growth factor receptor (Homo sapiens, UniProt P08581); experiment: Inhibition of c-MET (unknown origin) using TK substrate-biotin peptide as substrate preincubated for 5 to 10 mins followed by ATP addition measured after 30 mins by HTRF assay
CYP1A2 = biological target: T1, CYP1A2 (Homo sapiens, UniProt P05177); experiment: Reversible inhibition of CYP1A2 in human liver microsomes at 10 uM after 20 mins in presence of NADPH by LC-MS/MS analysis; type: ADME
T1 sequence (P05177 whole entry): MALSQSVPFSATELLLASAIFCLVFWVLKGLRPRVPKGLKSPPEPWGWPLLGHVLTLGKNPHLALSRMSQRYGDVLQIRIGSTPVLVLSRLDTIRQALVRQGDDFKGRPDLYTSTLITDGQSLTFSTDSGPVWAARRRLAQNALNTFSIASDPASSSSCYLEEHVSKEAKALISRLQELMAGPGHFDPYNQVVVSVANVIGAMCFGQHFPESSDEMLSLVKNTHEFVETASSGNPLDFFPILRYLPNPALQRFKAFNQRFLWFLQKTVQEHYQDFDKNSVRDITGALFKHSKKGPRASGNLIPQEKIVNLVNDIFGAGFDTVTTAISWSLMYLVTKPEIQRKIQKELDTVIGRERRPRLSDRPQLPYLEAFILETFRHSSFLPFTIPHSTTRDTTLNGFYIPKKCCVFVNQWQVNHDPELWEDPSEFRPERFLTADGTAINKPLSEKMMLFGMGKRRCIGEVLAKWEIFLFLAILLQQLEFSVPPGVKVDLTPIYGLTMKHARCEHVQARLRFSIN

[9] = biological target: ALK tyrosine kinase receptor (Homo sapiens, UniProt Q9UM73); experiment: Inhibition of ALK (unknown origin) using FAM-labeled peptide as substrate preincubated for 5 to 10 mins followed by substrate/ATP addition measured after 30 to 60 mins by mobility shift assay
Sequence of ALK tyrosine kinase receptor (Q9UM73 whole entry): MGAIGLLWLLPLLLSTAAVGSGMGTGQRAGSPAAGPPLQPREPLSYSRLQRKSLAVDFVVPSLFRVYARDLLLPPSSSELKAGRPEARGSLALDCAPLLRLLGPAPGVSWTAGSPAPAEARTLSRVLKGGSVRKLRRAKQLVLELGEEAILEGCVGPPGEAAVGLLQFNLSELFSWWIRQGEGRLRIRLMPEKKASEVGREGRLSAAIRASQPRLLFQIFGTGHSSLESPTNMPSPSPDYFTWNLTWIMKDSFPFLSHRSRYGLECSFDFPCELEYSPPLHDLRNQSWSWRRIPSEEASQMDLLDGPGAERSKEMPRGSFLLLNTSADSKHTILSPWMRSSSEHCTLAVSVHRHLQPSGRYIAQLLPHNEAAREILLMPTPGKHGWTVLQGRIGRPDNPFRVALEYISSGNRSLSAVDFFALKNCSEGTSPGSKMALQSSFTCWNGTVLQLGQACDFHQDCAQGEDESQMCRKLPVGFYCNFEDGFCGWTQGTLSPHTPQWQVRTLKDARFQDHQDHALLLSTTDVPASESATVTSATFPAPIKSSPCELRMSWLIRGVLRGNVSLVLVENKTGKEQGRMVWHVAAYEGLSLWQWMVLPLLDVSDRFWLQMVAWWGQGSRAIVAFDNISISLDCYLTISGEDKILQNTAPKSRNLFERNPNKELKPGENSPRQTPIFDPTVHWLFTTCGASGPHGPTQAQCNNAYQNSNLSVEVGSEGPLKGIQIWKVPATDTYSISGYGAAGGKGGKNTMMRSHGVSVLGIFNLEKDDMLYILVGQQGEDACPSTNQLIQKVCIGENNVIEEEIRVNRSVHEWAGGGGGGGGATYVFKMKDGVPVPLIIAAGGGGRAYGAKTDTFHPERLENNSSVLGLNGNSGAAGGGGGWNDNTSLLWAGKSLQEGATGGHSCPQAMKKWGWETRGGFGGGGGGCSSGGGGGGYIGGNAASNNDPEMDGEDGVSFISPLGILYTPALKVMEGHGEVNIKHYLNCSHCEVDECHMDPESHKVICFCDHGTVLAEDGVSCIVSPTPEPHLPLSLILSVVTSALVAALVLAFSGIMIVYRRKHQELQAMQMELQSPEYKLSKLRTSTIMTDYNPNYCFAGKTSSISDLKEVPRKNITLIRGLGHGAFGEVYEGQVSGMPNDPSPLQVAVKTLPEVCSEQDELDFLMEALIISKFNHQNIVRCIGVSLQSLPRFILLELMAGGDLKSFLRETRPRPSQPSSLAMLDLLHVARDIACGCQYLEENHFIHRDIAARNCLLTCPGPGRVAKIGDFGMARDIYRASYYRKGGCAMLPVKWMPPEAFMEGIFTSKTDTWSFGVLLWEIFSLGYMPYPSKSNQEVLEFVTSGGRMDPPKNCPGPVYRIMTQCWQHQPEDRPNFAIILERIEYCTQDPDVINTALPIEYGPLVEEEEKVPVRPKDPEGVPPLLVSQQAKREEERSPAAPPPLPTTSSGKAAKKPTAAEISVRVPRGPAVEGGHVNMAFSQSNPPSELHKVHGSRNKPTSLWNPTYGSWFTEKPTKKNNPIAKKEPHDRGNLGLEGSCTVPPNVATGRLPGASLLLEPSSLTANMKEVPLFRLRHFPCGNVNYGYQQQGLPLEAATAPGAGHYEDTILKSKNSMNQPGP
Outline: (§3)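 Caliper mobility-shift assay with FAM-labeled peptide substrate. Buffer: 50 mM HEPES pH 7.5, 0.0015% Brij-35, 10 mM MgCl2, 2 mM DTT, with kinase-specific enzyme levels. […] Incubation was 30-60 min at 28°C, stopped with EDTA buffer. Read-out was % conversion.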

[10] = biological target: Tyrosine-protein kinase ABL1 (Homo sapiens, UniProt P00519); experiment: Inhibition of ABL (unknown origin) using FAM-labeled peptide as substrate preincubated for 5 to 10 mins followed by substrate/ATP addition measured after 30 to 60 mins by mobility shift assay; outline: as §3
Sequence of Tyrosine-protein kinase ABL1 (P00519 whole entry): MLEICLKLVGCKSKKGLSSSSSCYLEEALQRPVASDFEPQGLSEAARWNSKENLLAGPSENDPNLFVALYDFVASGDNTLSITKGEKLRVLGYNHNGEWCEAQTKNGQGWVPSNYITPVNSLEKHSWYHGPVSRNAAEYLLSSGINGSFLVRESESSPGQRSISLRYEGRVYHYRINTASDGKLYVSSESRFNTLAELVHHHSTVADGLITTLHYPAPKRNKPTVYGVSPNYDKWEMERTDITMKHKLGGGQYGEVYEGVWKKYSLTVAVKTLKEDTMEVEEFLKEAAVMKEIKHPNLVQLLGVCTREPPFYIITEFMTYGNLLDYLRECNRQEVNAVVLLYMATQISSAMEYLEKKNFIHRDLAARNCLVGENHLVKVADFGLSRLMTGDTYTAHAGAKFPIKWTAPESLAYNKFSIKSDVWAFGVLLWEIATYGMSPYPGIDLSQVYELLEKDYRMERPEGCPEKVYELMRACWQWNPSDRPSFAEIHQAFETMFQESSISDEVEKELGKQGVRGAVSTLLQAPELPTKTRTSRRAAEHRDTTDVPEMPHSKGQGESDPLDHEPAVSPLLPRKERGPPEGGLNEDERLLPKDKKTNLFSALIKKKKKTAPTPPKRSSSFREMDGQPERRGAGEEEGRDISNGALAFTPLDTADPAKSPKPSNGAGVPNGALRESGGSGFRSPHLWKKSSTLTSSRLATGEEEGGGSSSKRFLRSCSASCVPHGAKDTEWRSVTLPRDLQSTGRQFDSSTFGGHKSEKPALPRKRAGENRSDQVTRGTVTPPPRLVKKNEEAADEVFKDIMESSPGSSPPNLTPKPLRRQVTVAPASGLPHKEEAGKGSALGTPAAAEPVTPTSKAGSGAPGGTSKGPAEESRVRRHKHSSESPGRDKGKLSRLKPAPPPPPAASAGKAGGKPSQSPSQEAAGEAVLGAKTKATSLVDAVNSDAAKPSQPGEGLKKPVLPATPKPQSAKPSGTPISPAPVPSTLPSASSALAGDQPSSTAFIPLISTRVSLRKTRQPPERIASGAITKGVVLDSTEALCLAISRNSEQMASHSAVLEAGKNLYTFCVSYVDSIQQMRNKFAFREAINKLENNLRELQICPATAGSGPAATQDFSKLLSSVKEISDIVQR

SNU-5 [11] = experiment: Antitumor activity against human SNU5 cells xenografted in BALB/c athymic nude mouse assessed as percent tumor regression at 0.3 mg/kg, po administered once daily for 2 weeks; type: functional
Outline: (§4)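 Nude BALB/c mice, 5-6 weeks old, under SPF conditions, were implanted s.c. in the right flank with 6×10^6 SNU-5 cells. Groups were sorted at 100-200 mm³, n=6, with vehicle controls. Oral dosing once daily for 2 weeks. Percent tumor regression = 100% × (treated day 0 − treated final)/treated day 0. Mean±SEM, Student's t-test.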

SNU-5 [12] = experiment: Antitumor activity against human SNU5 cells xenografted in BALB/c athymic nude mouse assessed as tumor regression at 1 mg/kg, po administered once daily for 2 weeks; type: functional; outline: as §4
[13] = Half life in Sprague-Dawley rat plasma at 1 mg/kg, iv by UPLC-MS/MS analysis; type: ADME, organism-based; outline: as §2
[14] = biological target: Macrophage-stimulating protein receptor (Homo sapiens, UniProt Q04912); experiment: Inhibition of RON (unknown origin) using FAM-labeled peptide as substrate preincubated for 5 to 10 mins followed by substrate/ATP addition measured after 30 to 60 mins by mobility shift assay; outline: as §3
Sequence of Macrophage-stimulating protein receptor (Q04912 25-304 limits assumed): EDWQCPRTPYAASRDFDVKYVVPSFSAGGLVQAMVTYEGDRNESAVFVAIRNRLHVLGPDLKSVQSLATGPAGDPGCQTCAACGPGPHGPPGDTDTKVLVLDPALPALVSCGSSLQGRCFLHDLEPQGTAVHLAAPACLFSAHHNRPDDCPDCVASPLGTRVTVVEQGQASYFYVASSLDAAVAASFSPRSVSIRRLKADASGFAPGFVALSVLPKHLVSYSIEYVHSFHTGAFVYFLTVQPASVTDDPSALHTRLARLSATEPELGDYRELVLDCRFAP
Sequence of Macrophage-stimulating protein receptor (Q04912 310-1400 limits assumed): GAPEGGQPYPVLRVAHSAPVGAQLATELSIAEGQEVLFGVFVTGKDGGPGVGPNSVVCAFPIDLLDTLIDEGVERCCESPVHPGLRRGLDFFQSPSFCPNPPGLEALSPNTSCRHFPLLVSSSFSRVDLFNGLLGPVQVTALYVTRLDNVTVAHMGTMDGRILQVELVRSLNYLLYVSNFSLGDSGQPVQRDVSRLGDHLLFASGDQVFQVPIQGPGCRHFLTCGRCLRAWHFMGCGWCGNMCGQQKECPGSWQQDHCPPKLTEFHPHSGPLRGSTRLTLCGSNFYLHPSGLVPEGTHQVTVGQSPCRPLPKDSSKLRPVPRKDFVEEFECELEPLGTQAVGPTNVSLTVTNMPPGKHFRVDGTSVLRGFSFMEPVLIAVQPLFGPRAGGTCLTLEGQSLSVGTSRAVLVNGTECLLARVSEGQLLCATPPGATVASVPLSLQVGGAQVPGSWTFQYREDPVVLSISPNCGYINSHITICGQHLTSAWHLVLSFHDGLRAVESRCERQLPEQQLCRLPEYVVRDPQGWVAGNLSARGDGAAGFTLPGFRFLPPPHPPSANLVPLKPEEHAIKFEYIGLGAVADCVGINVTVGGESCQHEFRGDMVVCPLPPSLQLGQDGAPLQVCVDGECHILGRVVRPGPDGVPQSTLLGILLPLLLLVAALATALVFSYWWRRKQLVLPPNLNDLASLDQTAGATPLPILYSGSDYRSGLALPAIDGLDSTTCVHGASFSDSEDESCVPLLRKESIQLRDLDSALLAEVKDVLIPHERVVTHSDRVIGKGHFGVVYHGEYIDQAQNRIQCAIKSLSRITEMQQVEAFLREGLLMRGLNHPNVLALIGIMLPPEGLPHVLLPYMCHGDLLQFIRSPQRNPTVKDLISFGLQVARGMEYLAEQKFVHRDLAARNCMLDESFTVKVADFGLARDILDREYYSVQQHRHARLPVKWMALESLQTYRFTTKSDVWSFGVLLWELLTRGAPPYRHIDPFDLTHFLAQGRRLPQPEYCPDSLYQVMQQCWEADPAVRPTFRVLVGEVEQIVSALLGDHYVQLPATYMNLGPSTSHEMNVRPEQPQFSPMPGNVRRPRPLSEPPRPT

- Vd [2]: 2.1 L/kg
- microsomal CLint at 1 µM [4]: 5 µL/min/mg
- inhibition at 20 min, 10 µM (CYP3A4): < 50%
- Cmax [7]: 0.135 µg/mL
- IC50 [8]: 0.0006 µM
- inhibition at 20 min, 10 µM (CYP1A2): < 50%
- IC50 [9]: > 30 µM
- IC50 [10]: > 30 µM
- half-life [13]: 3.7 h
- IC50 [14]: 0.731 µM
SMILES: CC(c1cc2cc(-c3cnn(C)c3)cnc2cc1F)n1nnc2ncc(-c3cnn(CCO)c3)nc21 (stereo in doubt; 14)
- inhibition in vivo at 1 mg/kg (NCI-H1993 [1]): 78.7%
- Activity (Mus musculus [3]): Non-Toxic
- Activity (Mus musculus [5]): Non-Toxic
- inhibition in vivo at 10 mg/kg (NCI-H1993 [6]): 90.8%
- Activity (SNU-5 [11]): 34%
- Activity (SNU-5 [12]): 79.2%
